The nature of series [1]: Half life in mouse serum. The class given is ADME, cell-free.
Series [2] is described as follows: Drug localization in mitochondria of human U87 cells at 20 uM incubated for 45 mins by Mitotracker staining-based confocal fluorescence microscopy. Format: ADME. The settings on record: u-87mg atcc, 0.75 h. An outline of the steps:
(§1)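 U87 cells seeded at 10 000/well in imaging chambers and left overnight. Exposed to 20 μM compound in FluoroBrite DMEM for 45 min at 37 °C, then washed with HBSS. Stained 15 min with LysoTracker (1:10 000) or MitoTracker (1:15 000), plus NucBlue nuclear stain. Imaged live by confocal microscopy at 60×, dye excited at 633 nm. Colocalization scored by Pearson's correlation coefficient.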

Series [3] is described as follows: Drug localization in lysosome of human U87 cells at 20 uM incubated for 45 mins by Lysotracker staining-based confocal fluorescence microscopy. Format: ADME. The settings on record: u-87mg atcc, 0.75 h. An outline of the steps:
as §1

Series [4] concerns U-87 MG. Description: Cytotoxicity against human U87 cells assessed as reduction in cell viability incubated for 72 hrs by AlamarBlue assay. Format: functional, cell-based, U-87MG ATCC. (In general: Alamar Blue is a resazurin reagent that responds to reducing activity.)
Series [5] relates to U-87 MG. Description: Cytotoxicity against human U87 cells assessed as reduction in cell viability at 0.001 to 10 uM incubated for 72 hrs by AlamarBlue assay. The settings on record: U-87MG ATCC. Format: functional, cell-based. Summed up: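 U87 cells, grown in DMEM/F12 with 10% FBS, seeded at 5000/well and left overnight. Compounds added in protein-free hybridoma medium (PFHM II) to final 0.001–10 μM and incubated 72 h at 37 °C. Viability read by AlamarBlue, 2 h, fluorescence Ex/Em 560/590 nm. IC50 taken relative to the lowest concentration beyond which no further cell death occurs.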

These results are taken from ChEMBL document CHEMBL4321807, “Cyanine-Gemcitabine Conjugates as Targeted Theranostic Agents for Glioblastoma Tumor Cells” (J Med Chem, 2019).

pIC50: −log10 of the molar value. Calls of active or inactive are those of the source. The calls are words filed in the database; no cut-off is given here.

Consider `CC1(C)C(/C=C/C2=C(Cl)C(=C/C=C3/N(CCCCCC(=O)O)c4ccccc4C3(C)C)/CCC2)=[N+](CCCCCC(=O)O)c2ccccc21.[Cl-]`, for which, in series [1], the half-life (in general, the time in which the quantity being followed falls by half) was found to be 36 min. Moreover, the Drug uptake result in series [2] and in series [3] was “Active” each time.
On to `CC1(C)C(/C=C/C2=C(SCCC(=O)Nc3ccn([C@@H]4O[C@H](CO)[C@@H](O)C4(F)F)c(=O)n3)C(=C/C=C3/N(CCCCS(=O)(=O)O)c4ccccc4C3(C)C)/CCC2)=[N+](CCCCS(=O)(=O)O)c2ccccc21.[Cl-]`, for which the pIC50 (commonly the IC50 on a negative log10 scale, so that one unit is a factor of ten) in series [4] is 7.68. Also, the Drug uptake entry in series [2] and in series [3] was “Active” each time.
In the case of `CC1(C)C(/C=C/C2=C(SCCC(=O)Nc3ccn([C@H]4C[C@H](O)[C@@H](CO)O4)c(=O)n3)C(=C/C=C3/N(CCCCS(=O)(=O)O)c4ccccc4C3(C)C)/CCC2)=[N+](CCCCS(=O)(=O)O)c2ccccc21`, the result in series [5] was Active.
As for `CCCN1/C(=C/C=C2\CCCC(/C=C/C3=[N+](CCC)c4ccccc4C3(C)C)=C2Cl)C(C)(C)c2ccccc21.[Cl-]`, the negative-log IC50 (pIC50) in series [4] is 5.15. In addition, the Drug uptake result in series [2] and in series [3] was “Active” throughout.
On to `CC1(C)C(/C=C/C2=C(Cl)C(=C/C=C3/N(CCCCCC(=O)O)c4ccccc4C3(C)C)/CCC2)=[N+](CCCCS(=O)(=O)O)c2ccccc21.[Cl-]`, for which the Drug uptake entry in series [2] and in series [3] was “Active” in each case.
Regarding `CC1(C)C(/C=C/C2=C(SCCC(=O)Nc3ccn([C@@H]4O[C@H](CO)[C@@H](O)C4(F)F)c(=O)n3)C(=C/C=C3/N(CCCCCC(=O)O)c4ccccc4C3(C)C)/CCC2)=[N+](CCCCS(=O)(=O)O)c2ccccc21.[Cl-]`, in series [2], the Drug uptake result is on record as “Not Active”.
Take `CC1(C)C(/C=C/C2=C(Cl)C(=C/C=C3/N(CCCCS(=O)(=O)O)c4ccccc4C3(C)C)/CCC2)=[N+](CCCCS(=O)(=O)O)c2ccccc21.[Cl-]`: the Drug uptake result in series [2] and in series [3] was “Active” each time.
